Assay results published in ChEMBL document CHEMBL1156852, “Synthesis and biological evaluation of simple methoxylated chalcones as anticancer, anti-inflammatory and antioxidant agents” (Bioorg Med Chem, 2010).

Key:
[1] = Toxicity against […] assessed as cell growth; format: cell-based; set-up: concentration or dose not given beside the values
[2] = test system: THP-1; experiment: Antiinflammatory activity in human THP1 cells assessed as inhibition of LPS-induced IL6 release at 10 uM preincubated for 30 mins before LPS challenge by ELISA; format: functional
[3] = test system: Calu-1; experiment: Growth inhibition of human Calu1 cells at 10 uM after 24 hrs by propidium iodide assay; format: functional; settings: Calu-1, 24 h, read-out: GI
[4] = test system: ACHN; experiment: Growth inhibition of human ACHN cells at 10 uM after 48 hrs by propidium iodide assay; settings: read-out: GI
[5] = test system: PANC-1; experiment: Growth inhibition of human PANC1 cells at 10 uM after 48 hrs by propidium iodide assay; settings: PANC-1, 48 h, read-out: GI
[6] = test system: Radical scavenging activity; experiment: Antioxidant activity assessed as radical DPPH scavenging activity at 1 mM/mL; format: functional
How it was run: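 DPPH radical scavenging by the Blois method. Compound stock solutions (1 mM) were mixed with 0.3 mM DPPH in methanol in a 3 mL total reaction and left to react at room temperature.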

[7] = test system: HCT-116; experiment: Growth inhibition of human HCT116 cells at 10 uM after 48 hrs by propidium iodide assay; settings: HCT-116, 48 h, read-out: GI
[8] = test system: NCI-H460; experiment: Growth inhibition of human H460 cells at 10 uM after 24 hrs by propidium iodide assay; format: functional; settings: NCI-H460, 24 h, read-out: GI
[9] = test system: THP-1; experiment: Antiinflammatory activity in human THP1 cells assessed as inhibition of LPS-induced TNFalpha release at 10 uM preincubated for 30 mins before LPS challenge by ELISA; format: functional
[10] = test system: PANC-1; experiment: Growth inhibition of human PANC1 cells at 700 nM after 48 hrs by propidium iodide assay; settings: PANC-1, 48 h, read-out: GI
[11] = test system: Calu-1; experiment: Growth inhibition of human Calu1 cells at 700 nM after 24 hrs by propidium iodide assay; format: functional; settings: Calu-1, 24 h, read-out: GI
[12] = test system: HCT-116; experiment: Growth inhibition of human HCT116 cells at 700 nM after 48 hrs by propidium iodide assay; settings: HCT-116, 48 h, read-out: GI
[13] = test system: ACHN; experiment: Growth inhibition of human ACHN cells at 700 nM after 48 hrs by propidium iodide assay; settings: read-out: GI
[14] = test system: NCI-H460; experiment: Growth inhibition of human H460 cells at 700 nM after 48 hrs by propidium iodide assay; settings: NCI-H460, 48 h, read-out: GI
[15] = test system: HCT-116; experiment: Growth inhibition of human HCT116 cells at 500 nM after 48 hrs by propidium iodide assay; settings: HCT-116, 48 h, read-out: GI
[16] = test system: PANC-1; experiment: Growth inhibition of human PANC1 cells at 500 nM after 24 hrs by propidium iodide assay; format: functional; settings: PANC-1, 24 h, read-out: GI
[17] = test system: Calu-1; experiment: Growth inhibition of human Calu1 cells at 500 nM after 24 hrs by propidium iodide assay; format: functional; settings: Calu-1, 24 h, read-out: GI
[18] = test system: NCI-H460; experiment: Growth inhibition of human H460 cells at 500 nM after 48 hrs by propidium iodide assay; settings: NCI-H460, 48 h, read-out: GI
[19] = test system: ACHN; experiment: Growth inhibition of human ACHN cells at 500 nM after 48 hrs by propidium iodide assay; settings: read-out: GI
[20] = test system: THP-1; experiment: Antiinflammatory activity in human THP1 cells assessed as inhibition of LPS-induced TNFalpha release at 1 uM preincubated for 30 mins before LPS challenge by ELISA; format: functional
How it was run: (§1)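 PMA-differentiated THP-1 cells grown in RPMI 1640 with 10% FBS, penicillin and streptomycin. Compounds in 0.5% DMSO were added and preincubated 30 min at 37 °C, then cells were stimulated with E. coli 0127:B8 LPS. Released cytokine was quantified with a BD Biosciences kit per the manufacturer. Percent inhibition of release was calculated versus control. Cytotoxicity was checked in parallel by CCK-8.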

[21] = test system: THP-1; experiment: Antiinflammatory activity in human THP1 cells assessed as inhibition of LPS-induced IL6 release at 1 uM preincubated for 30 mins before LPS challenge by ELISA; format: functional; how it was run: as §1

`COc1ccc(C(=O)/C=C/c2ccc(OC)cc2OC)cc1` gave an Activity [1] of 29%, an inhibition at 10 µM [2] of 39% and an inhibition of growth at 10 µM [3] of 31%. It also gave an inhibition of growth at 10 µM [4] of 45%, an inhibition of growth at 10 µM [5] of 36% and an Activity [6] of 32.3%. For the same molecule, the inhibition of growth at 10 µM [7] was 37%, the inhibition of growth at 10 µM [8] was 38% and the inhibition at 10 µM [9] was 0%.
In the case of `COc1ccc(O)c(C(C)(C)C)c1.COc1ccc(O)cc1C(C)(C)C`, the Activity [6] is reported as 74%.
Work on `COc1ccc(/C=C/C(=O)c2ccc(Cl)cc2)c(OC)c1` yielded an Activity [1] of 0%, an inhibition at 10 µM [2] of 12% and an inhibition of growth at 10 µM [3] of 28%. It also gave an inhibition of growth at 10 µM [4] of 28%, an inhibition of growth at 10 µM [5] of 29% and an Activity [6] of 26.4%. For the same molecule, the inhibition of growth at 10 µM [7] was 22%, the inhibition of growth at 10 µM [8] was 29% and the inhibition at 10 µM [9] was 0%.
In the case of `COc1ccc(/C=C/C(=O)c2ccc(OC)cc2OC)c(OC)c1`, the Activity [1] is reported as 35%, the inhibition at 10 µM [2] is reported as 81% and the inhibition of growth at 10 µM [3] is reported as 32%. For the same molecule, the inhibition of growth at 10 µM [4] was 48%, the inhibition of growth at 10 µM [5] was 43% and the Activity [6] was 31.3%. For the same molecule, the inhibition of growth at 10 µM [7] was 31%, the inhibition of growth at 10 µM [8] was 38% and the inhibition at 10 µM [9] was 2%.
Work on `COc1cc(/C=C/C(=O)c2ccccc2)cc(OC)c1OC` yielded an Activity [1] of 73%, an inhibition at 10 µM [2] of 100% and an inhibition of growth at 10 µM [3] of 7%. For the same molecule, the inhibition of growth at 10 µM [4] was 33%, the inhibition of growth at 10 µM [5] was 7% and the Activity [6] was 47.2%. For the same molecule, the inhibition of growth at 10 µM [7] was 0%, the inhibition of growth at 10 µM [8] was 15% and the inhibition at 10 µM [9] was 100%.
Molecule `COc1cc(/C=C/C(=O)c2ccc(Cl)cc2)cc(OC)c1OC` has an Activity [1] of 79%, an inhibition at 10 µM [2] of 100% and an inhibition of growth at 10 µM [3] of 67%. It also gave an inhibition of growth at 10 µM [4] of 57%, an inhibition of growth at 10 µM [5] of 66% and an Activity [6] of 36.5%. For the same molecule, the inhibition of growth at 10 µM [7] was 92%, the inhibition of growth at 10 µM [8] was 54% and the inhibition at 10 µM [9] was 98%.
`CN1CC[C@H](c2c(O)cc(O)c3c(=O)cc(-c4ccccc4Cl)oc23)[C@H](O)C1` [ALVOCIDIB] showed an inhibition of growth at 0.7 µM [10] of 75%, an inhibition of growth at 0.7 µM [11] of 68% and an inhibition of growth at 0.7 µM [12] of 71%. For the same molecule, the inhibition of growth at 0.7 µM [13] was 68% and the inhibition of growth at 0.7 µM [14] was 84%.
For `COc1ccc(/C=C/C(=O)c2ccc(Cl)cc2Cl)c(OC)c1`, the Activity [1] was 2%, the inhibition at 10 µM [2] was 6% and the inhibition of growth at 10 µM [3] was 30%. It also gave an inhibition of growth at 10 µM [4] of 35%, an inhibition of growth at 10 µM [5] of 35% and an Activity [6] of 11.3%. For the same molecule, the inhibition of growth at 10 µM [7] was 26%, the inhibition of growth at 10 µM [8] was 29% and the inhibition at 10 µM [9] was 0%.
Molecule `Nc1ccn([C@@H]2O[C@H](CO)[C@@H](O)C2(F)F)c(=O)n1` [GEMCITABINE] has an inhibition of growth at 0.5 µM [15] of 76%, an inhibition of growth at 0.5 µM [16] of 71% and an inhibition of growth at 0.5 µM [17] of 70%. The inhibition of growth at 0.5 µM [18] was 68% and the inhibition of growth at 0.5 µM [19] was 70%.
For `C[C@@H]1C[C@H]2[C@@H]3CCC4=CC(=O)C=C[C@]4(C)[C@@]3(F)[C@@H](O)C[C@]2(C)[C@@]1(O)C(=O)CO` [DEXAMETHASONE], the Activity [1] was 0%, the inhibition at 1 µM [20] was 73% and the inhibition at 1 µM [21] was 84%.
With `COc1ccc(/C=C/C(=O)c2ccccc2)c(OC)c1` the Activity [1] was 79%, the inhibition at 10 µM [2] was 100% and the inhibition of growth at 10 µM [3] was 91%. For the same molecule, the inhibition of growth at 10 µM [4] was 93%, the inhibition of growth at 10 µM [5] was 94% and the Activity [6] was 38%. For the same molecule, the inhibition of growth at 10 µM [7] was 95%, the inhibition of growth at 10 µM [8] was 92% and the inhibition at 10 µM [9] was 98%.
